Laboratory results from ChEMBL document CHEMBL4330062 (Eur J Med Chem, 2019).
Where a SMILES comes first, the peptide text is derived from it. Bridges are numbered along the chain shown (N, C = ends). The star is where a group is joined. NH(β-GlcNAc) = CC(=O)N[C@@H]1[C@@H](O)[C@H](O)[C@@H](CO)O[C@H]1N*; Valol = CC(C)[C@@H](CO)N*

How the values were obtained:
[1] = biological target: T1, Somatostatin receptor type 4 (Homo sapiens, UniProt P31391); assay: Displacement of [125I]somatostatin-14 (Tyr11) from human SSTR4 expressed in African green monkey COS1 cell membranes after 2 hrs by scintillation counting method
T1 sequence (P31391 whole entry): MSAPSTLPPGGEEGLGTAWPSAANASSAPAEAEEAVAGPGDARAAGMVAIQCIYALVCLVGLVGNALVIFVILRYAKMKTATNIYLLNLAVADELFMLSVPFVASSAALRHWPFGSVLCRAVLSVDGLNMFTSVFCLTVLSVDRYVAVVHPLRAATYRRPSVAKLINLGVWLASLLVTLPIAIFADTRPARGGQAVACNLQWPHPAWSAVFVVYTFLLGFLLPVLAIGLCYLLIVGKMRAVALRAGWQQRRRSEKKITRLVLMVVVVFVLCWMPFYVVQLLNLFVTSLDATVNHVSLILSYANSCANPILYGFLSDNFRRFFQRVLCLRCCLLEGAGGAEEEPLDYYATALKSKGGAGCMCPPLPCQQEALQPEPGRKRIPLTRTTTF
Summary of the method: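 Membranes from transiently transfected COS-1 cells (10 μg protein) incubated 2 h at room temperature in 10 mM Hepes pH 7.5 with 5 mM MgCl2, bacitracin, 0.5% BSA and ¹²⁵I-[Tyr¹¹]-somatostatin-14 (30,000 cpm), with unlabeled somatostatin-14 and test ligands at various concentrations. Bound radioactivity read by scintillation counting.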

[2] = biological target: T2, Somatostatin receptor type 5 (Homo sapiens, UniProt P35346); assay: Displacement of [125I]somatostatin-14 (Tyr11) from human SSTR5 expressed in African green monkey COS1 cell membranes after 2 hrs by scintillation counting method
T2 sequence (P35346 whole entry): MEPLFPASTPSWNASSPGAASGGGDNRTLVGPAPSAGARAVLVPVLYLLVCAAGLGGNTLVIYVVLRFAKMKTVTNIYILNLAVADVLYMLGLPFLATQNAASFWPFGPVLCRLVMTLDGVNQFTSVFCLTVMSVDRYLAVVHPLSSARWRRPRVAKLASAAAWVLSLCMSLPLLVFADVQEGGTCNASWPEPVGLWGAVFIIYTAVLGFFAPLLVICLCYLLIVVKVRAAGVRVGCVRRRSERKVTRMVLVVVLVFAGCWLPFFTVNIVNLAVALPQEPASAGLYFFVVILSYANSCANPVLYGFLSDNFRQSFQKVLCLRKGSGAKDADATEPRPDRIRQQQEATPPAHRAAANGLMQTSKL
Summary of the method: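 SSTR-5 gene cloned into pCMV6c and transfected into COS1 cells. Membrane preparation (20 μg protein) incubated 2 h at room temperature in Na⁺-free buffer: 10 mM HEPES, 1% BSA, 5 mM MgCl2, 1 mg/ml bacitracin, pH 7.45. Contained ~10 pM [¹²⁵I-Tyr¹¹]-somatostatin-14, either alone or with somatostatin-14 and test ligands at various concentrations.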

Homo sapiens [3] = organism: Homo sapiens; assay: Selectivity ratio of Ki for human SSTR5 to Ki for human SSTR4
Homo sapiens [4] = organism: Homo sapiens; assay: Selectivity ratio of Ki for human SSTR4 to Ki for human SSTR5
[5] = biological target: T1, Somatostatin receptor type 4; assay: Inhibition of human SSTR4 by radioligand binding assay
[6] = biological target: T2, Somatostatin receptor type 5; assay: Inhibition of human SSTR5 by radioligand binding assay

Ki [1] [µM] | Ki [2] [µM] | IC50 [1] [µM] | Ratio Ki (Homo sapiens [3]) | IC50 [2] [µM] | Ratio Ki (Homo sapiens [4]) | IC50 [5] [µM] | IC50 [6] [µM] | Compound
> 100 | 23 | – | – | – | – | – | – | NCCCCC[C@@H]1[C@@H](O)[C@H](O)[C@@H](O)CN1Cc1cccc2ccccc12
2.1 | 3.9 | 2.2 | 1.8 | 5.9 | – | – | – | Cc1ccc(S[C@H]2O[C@H](CO)[C@@H](O)[C@H](OC/C=C/CN)[C@@H]2NC(=O)Cc2c[nH]c3ccccc23)cc1
21 | 4.1 | 22 | – | 6.2 | – | – | – | CC(C)CCO[C@@H]1[C@@H](O)[C@@H](O)[C@H]2Cn3cc(nn3)COCCCCCCN(CCc3c[nH]c4ccccc34)CC[C@H]1O2
> 100 | > 100 | – | – | – | – | – | – | NCCCCO[C@@H]1[C@@H](O)[C@H](CO)OC(O)[C@@H]1NC(=O)Cc1c[nH]c2ccccc12 (stereo not given in full)
6.8 | 12 | 6.9 | 1.8 | 18 | – | – | – | Cc1ccc(S[C@H]2O[C@H](CO)[C@@H](O)[C@H](OCCCCN)[C@@H]2NC(=O)Cc2c[nH]c3ccccc23)cc1
0.58 | 1.1 | 0.59 | – | 1.6 | – | – | – | NC/C=C/CO[C@H]1[C@H](O)[C@H](OCc2ccccc2)COC/C=C/c2cccc(O)c2C(=O)OC[C@@H]1NC(=O)Cc1c[nH]c2ccccc12
> 100 | > 100 | > 100 | – | > 100 | – | – | – | NCCCCN1CCCCCOCc2cn(nn2)C[C@H]2O[C@H](CC1)[C@H](OCc1cccc3ccccc13)[C@@H](O)[C@H]2O
1.9 | 3.2 | 1.2 | – | 3 | – | – | – | NCCCCO[C@H]1[C@H](O)[C@H](OCc2ccccc2)COCCCc2cccc(O)c2C(=O)OC[C@@H]1NC(=O)Cc1c[nH]c2ccccc12

The remaining lines, values behind:

Compound | Ki [1] [µM] | Ki [2] [µM] | IC50 [1] [µM] | Ratio Ki (Homo sapiens [3]) | IC50 [2] [µM] | Ratio Ki (Homo sapiens [4]) | IC50 [5] [µM] | IC50 [6] [µM]
CC(=O)N[C@@H](Cc1ccccc1)C(=O)N[C@H]1CSSC[C@@H](C(=O)N[C@H](CO)C(C)C)NC(=O)[C@H](CC(=O)O)NC(=O)[C@H](CCCCN)NC(=O)[C@H](Cc2c[nH]c3ccccc23)NC(=O)[C@H](Cc2ccccc2)NC1=O (Ac-FCFWKDC-Valol; disulfide 2-7) | 7.2 | 10 | 7.4 | – | 16 | – | – | –
NCCCCC[C@@H]1[C@@H](OCc2ccccc2)[C@H](OCc2ccccc2)[C@@H](OCc2ccccc2)CN1Cc1cccc2ccccc12 | 1.9 | 1.3 | – | – | – | 1.46 | – | –
CC(=O)O[C@H]1[C@H](OC(C)=O)[C@@H](CCCCCN)N(Cc2cccc3ccccc23)C[C@@H]1OC(C)=O | 5.4 | 5.1 | – | – | – | 1.05 | – | –
NCCCCCOC[C@@H]1[C@@H](OCc2ccccc2)[C@H](OCc2ccccc2)[C@@H](OCc2ccccc2)CN1CCc1c[nH]c2ccccc12 | – | – | – | 1.13 | – | – | – | –
NCCCCN1CCCCCCOCc2cn(nn2)C[C@H]2O[C@H](CC1)[C@H](OCc1cccc3ccccc13)[C@@H](O)[C@H]2O | > 100 | > 100 | > 100 | – | > 100 | – | – | –
CC(=O)N[C@@H]1[C@@H](O)[C@H](O)[C@@H](CO)O[C@H]1NC(=O)C[C@@H]1NC(=O)[C@H](CCCCN)NC(=O)[C@H](Cc2c[nH]c3ccccc23)NC(=O)[C@H](Cc2ccccc2)NC(=O)[C@@H](NC(=O)[C@H](Cc2ccccc2)NC(C)=O)CSSC[C@@H](C(=O)N[C@H](CO)C(C)C)NC1=O (Ac-FCFWKD(NH(β-GlcNAc))C-Valol; disulfide 2-7) | 20 | 3.4 | 21 | – | 5.2 | – | – | –
NCCCCCOC[C@@H]1[C@@H](O)[C@H](O)[C@@H](O)CN1CCc1c[nH]c2ccccc12 | – | > 100 | – | – | – | – | – | –
C[C@@H](O)[C@@H]1NC(=O)[C@H](CCCCN)NC(=O)[C@@H](Cc2c[nH]c3ccccc23)NC(=O)[C@H](Cc2ccccc2)NC(=O)[C@@H](NC(=O)[C@@H](Cc2ccccc2)NC(=O)CN2CCN(CC(=O)O)CCN(CC(=O)O)CCN(CC(=O)O)CC2)CSSC[C@@H](C(=O)N[C@H](CO)[C@@H](C)O)NC1=O | – | – | – | – | – | – | 0.103 | > 1
CC(=O)N[C@@H](Cc1ccccc1)C(=O)N[C@@H](C)C(=O)N[C@@H](Cc1ccccc1)C(=O)N[C@@H](Cc1c[nH]c2ccccc12)C(=O)N[C@@H](CCCCN)C(=O)N[C@@H](CC(=O)O)C(=O)N[C@@H](C)C(=O)N[C@H](CO)C(C)C (Ac-FAFWKDA-Valol) | > 100 | > 100 | > 100 | – | – | – | – | –
